Entries after “also recorded” stand apart in the source; their conditions may differ. Counter-ions that a name gives are not always drawn. Bridge positions count the residues as written; N and C are the ends. Ends that are not written are not given here.
Columns and labels:
HEK-PR1 cells [1] = assay: Potentiation of CCh-evoked Ca^2+ signals in cell populations; assay type: cell-based, human; conditions: for Δ [Ca^2+]i Maximal increase: potentiation of CCh-evoked Ca^2+ signal, 30-s stimulation; for potentiation of CCh-evoked Ca^2+ signals: qualitative; for effect of stimulus alone on [Ca^2+]i / Ca^2+ release (absence of CCh): somatostatin 1 μM; for effect on CCh-evoked Ca^2+ signals: 30 mM; for increase in the sensitivity to CCh: PTH 100 nM 1 min, 8-Br-cAMP 10 mM 20 min
HEK-PR1 cells [2] = assay: cAMP production measured by RIA; assay type: cell-based, human; conditions: for Δ cAMP Maximal response: identical conditions to Ca^2+ assay (with CCh); for EC50: read-out: Δ cAMP EC50
HEK-PR1 cells [3] = assay: Single cell imaging of [Ca^2+]i; assay type: cell-based, human; conditions: single cell analyses
HEK-PR1 cells [4] = conditions: <100 μM; ref Short and Taylor, 2000; Tovey et al., 2003; cited from earlier work
PKA = conditions: ref He et al., 2003; cited from earlier work
IP3R = assay: IP3-evoked Ca^2+ release from permeabilized cells
HEK-PR1 cells [5] = assay: Protein phosphorylation by Western blot with AbP; assay type: cell-based, human; conditions: H89 10 μM for 20 min
Procedure, shortened: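 Cells treated with 8-Br-cAMP (10 mM, 20 min), FK (100 μM, 30 s) or PTH (100 nM, 30 s), alone or after H89 (10 μM, 20 min) or st-ht31 (100 μM, 30 min). Lysed at 4°C in Triton X-100 buffer, pH 7.4, with NaF, pyrophosphate and vanadate. Blots probed with anti-phospho Ser/Thr antibody. For IP3R, the immunoprecipitated receptor signal was normalised to IP3R3 and expressed relative to unstimulated cells (n = 3–4).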

[6] = Homo sapiens, read-out: Δ [Ca^2+]i EC50

CC(C)NCC(O)c1ccc(O)c(O)c1 (racemic) [Isoproterenol, (±)-isoproterenol hydrochloride]
EC50 (HEK-PR1 cells [1]; [6]): 90 ± 24 nM
Δ [Ca^2+]i Maximal increase (HEK-PR1 cells [1]): 30 ± 6 nM
potentiation of CCh-evoked Ca^2+ signals (HEK-PR1 cells [1]): potentiated CCh-evoked Ca^2+ signals
effect of stimulus alone on [Ca^2+]i / Ca^2+ release (absence of CCh) (HEK-PR1 cells [1]): no significant effect
Δ cAMP Maximal response (HEK-PR1 cells [2]; 30-s stimulation): 91 ± 15 fmol/sample
EC50 (HEK-PR1 cells [2]; Homo sapiens): 113 ± 43 nM
cells that responded to CCh in which the Ca^2+ signal was potentiated (HEK-PR1 cells [3]): 80 ± 4%

C=C[C@@]1(C)CC(=O)[C@@H]2[C@@]3(C)CCCC(C)(C)[C@@H]3[C@H](O)[C@H](OC(C)=O)[C@@]2(C)O1 [1,9-dideoxyforskolin]
effect on [Ca^2+]i either alone or with CCh (HEK-PR1 cells [1]; 100 μM, unpublished data): no effect

CO[C@H]1C2OP(=O)(O)OC[C@H]2O[C@H]1n1c(Br)nc2c(N)ncnc21 (stereo partly shown) [8-Br-2′-O-methyladenosine-3′,5′-cAMP]
effect on CCh-evoked Ca^2+ signals (HEK-PR1 cells [1]; intact cells): no effect

Nc1ncnc2c1nc(Br)n2[C@@H]1O[C@@H]2COP(=O)(O)O[C@H]2[C@H]1O [8-Br-cAMP]
potentiation of Ca^2+ signals at low concentrations (HEK-PR1 cells [4]): did not significantly potentiate
effect on CCh-evoked Ca^2+ signals (HEK-PR1 cells [1]; intact cells): similarly potentiated
increase in the sensitivity to CCh (HEK-PR1 cells [1]; intact cells): three- to fourfold
EC50 (HEK-PR1 cells [1]; read-out: EC50 for potentiation of CCh-evoked Ca^2+ signals, intact cells, 1 mM CCh, 20-min preincubation): 870000 ± 370000 nM
concentrations that activate PKA (PKA): < 100 µM
EC50 (IP3R; read-out: EC50 for potentiation of IP3-evoked Ca^2+ release, permeabilized cells): 324000 ± 45000 nM

Nc1nc2c(nc(Br)n2[C@@H]2O[C@@H]3COP(=O)(O)O[C@H]3[C@H]2O)c(=O)[nH]1 [8-Br-cGMP]
effect on CCh-evoked Ca^2+ signals (HEK-PR1 cells [1]; intact cells): ineffective

C[N+](C)(C)CCOC(N)=O [CCh, Carbachol]
cells that responded to CCh (HEK-PR1 cells [3]): 98 ± 1%

C=C[C@@]1(C)CC(=O)[C@]2(O)[C@@]3(C)[C@@H](O)CCC(C)(C)[C@@H]3[C@H](O)[C@H](OC(C)=O)[C@@]2(C)O1 [FK, forskolin]
EC50 (HEK-PR1 cells [1]; [6]): 8700 ± 2000 nM
Δ [Ca^2+]i Maximal increase (HEK-PR1 cells [1]): 55 ± 5 nM
potentiation of CCh-evoked Ca^2+ signals (HEK-PR1 cells [1]): So too did
effect of stimulus alone on [Ca^2+]i / Ca^2+ release (absence of CCh) (HEK-PR1 cells [1]): no significant effect
Δ cAMP Maximal response (HEK-PR1 cells [2]; 30-s stimulation): 236 ± 29 fmol/sample
EC50 (HEK-PR1 cells [2]; Homo sapiens): 3300 ± 400 nM
cells that responded to CCh in which the Ca^2+ signal was potentiated (HEK-PR1 cells [3]): 95 ± 3%

Cl.Cl.O=S(=O)(NCCNC/C=C/c1ccc(Br)cc1)c1cccc2cnccc12 [H89, H89 dihydrochloride]
effect of inhibition of PKA on responses of intact cells to 8-Br-cAMP (HEK-PR1 cells [1]; 10 μM H89, unpublished data): unaffected
effect of H89 on sensitivity to isoproterenol (HEK-PR1 cells [1]; by competing for occupancy of β-adrenoceptors (Fig. S2 E)): decreased the sensitivity to isoproterenol
effect on phosphorylation of proteins stimulated by PTH, FK and 8-Br-cAMP (HEK-PR1 cells [5]): prevented

CC(C)Cn1c(=O)n(C)c(=O)c2[nH]cnc21 [IBMX, 3-isobutyl-1-methylxanthine]
effect of PDE inhibition on potentiated Ca^2+ signals (HEK-PR1 cells [1]; IBMX 1 mM for 20 min): slight inhibition

CCCCC[C@H](O)/C=C/[C@H]1[C@H](O)CC(=O)[C@@H]1CCCCCCC(=O)O [PGE1, Prostaglandin E1]
potentiation of CCh-evoked Ca^2+ signals (HEK-PR1 cells [1]): potentiated CCh-evoked Ca^2+ signals

Nc1ncnc2c1ncn2[C@@H]1O[C@@H]2COP(=O)(O)O[C@H]2[C@H]1O [cAMP, cyclic adenosine monophosphate]
increase in sensitivity of IP3-evoked Ca^2+ release (IP3R; permeabilized HEK cells, high concentrations of cAMP): ~4.5 fold
affinity of IP3R site for cAMP relative to that of PKA or CNGC (IP3R; ref Wong and Scott, 2004 for PKA or CNGC): ~20,000 times lower

human PTH(1–34)
increase in the sensitivity to CCh (HEK-PR1 cells [1]; intact cells): three- to fourfold
Δ [Ca^2+]i Maximal increase (HEK-PR1 cells [1]): 101 ± 14 nM
EC50 (HEK-PR1 cells [1]; read-out: EC50 for PTH-mediated Ca^2+ signaling, after loss of AC6 (siRNA)): 54 ± 5 nM
EC50 (HEK-PR1 cells [1]; read-out: EC50 for PTH-mediated Ca^2+ signaling, before loss of AC6): 63 ± 3 nM
effect of stimulus alone on [Ca^2+]i / Ca^2+ release (absence of CCh) (HEK-PR1 cells [1]): does not alone cause Ca^2+ release; also recorded: no significant effect
Δ cAMP Maximal response (HEK-PR1 cells [2]; 30-s stimulation): 6,662 ± 1232 fmol/sample
EC50 (HEK-PR1 cells [2]; 30-s stimulation, with CCh): 29 ± 7 nM
cells that responded to CCh in which the Ca^2+ signal was potentiated (HEK-PR1 cells [3]): 99 ± 1%

somatostatin (AGCKNFFWKTFTSC; disulfide 3-14 (inferred); ends not checked; UniProt P61278 103-116, looked up)
effect of stimulus alone on [Ca^2+]i / Ca^2+ release (absence of CCh) (HEK-PR1 cells [1]): nor does
